Experiments:
[1] = Cytotoxicity against mouse RAW264.7 cells assessed as cell viability at 2 to 64 uM measured after 18 to 24 hrs by MTT assay relative to control; format: cell-based; settings: RAW264.7 cells, read-out: Activity
Summary of the method: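 MTT assay: RAW264.7 cells seeded at 1.0–2.0×10^4 per well and exposed to peptide (2–64 µM) for 18–24 h at 37 °C in 5% CO2. MTT (0.5 mg/mL) added for 4 h, formazan dissolved in DMSO, read at 570 nm. At least three independent experiments with triplicate wells.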

Escherichia coli [2] = assay: Antibacterial activity against Escherichia coli ATCC 25922 measured after 24 hrs; format: functional; settings: ATCC 25922, 24 h
Summary of the method: (§1)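 Broth microdilution adapted from NCCLS. Mid-log bacteria were diluted in MHB to a final (0.5–1) × 10^5 CFU mL−1. Peptides were serially diluted in 0.2% BSA and mixed with an equal volume of cells. After 24 h at 37 °C, MIC was read at A492 as the lowest concentration inhibiting 95% of growth. At least three independent experiments, each with three technical replicates.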

[3] = Antibacterial activity against Salmonella pullorum ATCC 7913 measured after 24 hrs; format: functional, Salmonella enterica subsp. enterica serovar Pullorum; settings: Salmonella enterica, ATCC 7913, 24 h; summary of the method: as §1
Pseudomonas aeruginosa [4] = assay: Antibacterial activity against Pseudomonas aeruginosa ATCC 27853 measured after 24 hrs; format: functional; settings: ATCC 27853, 24 h; summary of the method: as §1
Escherichia coli [5] = assay: Antibacterial activity against Escherichia coli K88 measured after 24 hrs; format: functional; settings: K88, 24 h; summary of the method: as §1
[6] = tested on: Staphylococcus epidermidis; assay: Antibacterial activity against Staphylococcus epidermidis ATCC 12228 measured after 24 hrs; format: functional; settings: ATCC 12228, 24 h; summary of the method: as §1
Escherichia coli [7] = assay: Bactericidal activity against Escherichia coli UB1005 incubated for 24 hrs followed by replating on agar plate and measured after overnight incubation; format: functional; settings: UB1005, 24 h, read-out: MBC>99.9
Summary of the method: (§2)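 Mid-log bacteria diluted in MHB to (0.5–1) × 10^5 CFU/mL and mixed 1:1 with peptide serially diluted in 0.2% BSA. After 24 h at 37 °C, 50 μL of each mixture was plated on agar and incubated overnight. MBC taken as the lowest concentration killing >99.9% of cells. At least three independent experiments, each with three technical replicates.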

Salmonella typhimurium = assay: Bactericidal activity against Salmonella typhimurium ATCC 14028 incubated for 24 hrs followed by replating on agar plate and measured after overnight incubation; format: functional, Salmonella enterica subsp. enterica serovar Typhimurium; settings: Salmonella enterica, ATCC 14028, 24 h; read-out: MBC>99.9; summary of the method: as §2
Pseudomonas aeruginosa [8] = assay: Bactericidal activity against Pseudomonas aeruginosa ATCC 27853 incubated for 24 hrs followed by replating on agar plate and measured after overnight incubation; format: functional; settings: ATCC 27853, 24 h, read-out: MBC>99.9; summary of the method: as §2
Escherichia coli [9] = assay: Bactericidal activity against Escherichia coli K88 incubated for 24 hrs followed by replating on agar plate and measured after overnight incubation; format: functional; settings: K88, 24 h, read-out: MBC>99.9; summary of the method: as §2
Staphylococcus aureus [10] = assay: Bactericidal activity against methicillin-resistant Staphylococcus aureus ATCC 43300 incubated for 24 hrs followed by replating on agar plate and measured after overnight incubation; format: functional; settings: ATCC 43300, 24 h, read-out: MBC>99.9
Summary of the method: (§3)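 After the 24 h, 37 °C MHB microdilution MIC assay, 50 μL from each well was plated on agar and incubated overnight. MBC taken as lowest peptide concentration killing >99.9% of cells. At least three independent experiments, each with three technical replicates.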

Staphylococcus aureus [11] = assay: Bactericidal activity against Staphylococcus aureus ATCC 29213 incubated for 24 hrs followed by replating on agar plate and measured after overnight incubation; format: functional; settings: ATCC 29213, 24 h, read-out: MBC>99.9; summary of the method: as §3
Escherichia coli [12] = assay: Antibacterial activity against Escherichia coli ATCC 25922 measured after 18 to 24 hrs in presence of CaCl2; format: functional
Escherichia coli [13] = assay: Antibacterial activity against Escherichia coli ATCC 25922 measured after 18 to 24 hrs in presence of MgCl2; format: functional
Escherichia coli [14] = assay: Antibacterial activity against Escherichia coli ATCC 25922 measured after 18 to 24 hrs in presence of ZnCl2; format: functional
Staphylococcus aureus [15] = assay: Antibacterial activity against Staphylococcus aureus ATCC 29213 measured after 18 to 24 hrs in presence of KCl; format: functional
Staphylococcus aureus [16] = assay: Antibacterial activity against Staphylococcus aureus ATCC 29213 measured after 18 to 24 hrs in presence of MgCl2; format: functional
Staphylococcus aureus [17] = assay: Antibacterial activity against Staphylococcus aureus ATCC 29213 measured after 18 to 24 hrs in presence of NH4Cl; format: functional
Summary of the method: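 MIC broth microdilution (MHB, 0.2% BSA peptide diluent, A492, 95% inhibition) run in the presence of physiological salts at final concentrations of 6 μM NH4Cl or 8 μM ZnCl2. Three independent assays, each with three technical replicates.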

Candida albicans [18] = assay: Antifungal activity against Candida albicans cgmcc2.2086 measured after 48 hrs in presence of KCl by broth microdilution method; format: functional; settings: cgmcc2.2086, 48 h
Candida albicans [19] = assay: Antifungal activity against Candida albicans cgmcc2.2086 measured after 48 hrs in presence of MgCl by broth microdilution method; format: functional; settings: cgmcc2.2086, 48 h
[20] = Therapeutic index, ratio of MHC10 for hemolytic activity in human RBC to MIC95 against Escherichia coli ATCC 25922; format: toxicity; settings: human red blood cells (erythrocytes), pooled result: one value given for 9 cell lines, strains, targets or settings, read-out: TI
Summary of the method: (§4)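 Therapeutic index = MHC divided by MIC. MHC is the lowest concentration giving >10% lysis of human RBC (1 h, 37 °C, 1-128 µM, A576). MIC is 95% growth inhibition by broth microdilution: bacteria in MHB 24 h at 37 °C; Candida in MOPS-buffered RPMI 1640 at (0.5–1) × 10^3 CFU mL−1, 48 h at 28 °C.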

[21] = Therapeutic index, ratio of MHC10 for hemolytic activity in human RBC to MIC95 against methicillin-resistant Staphylococcus aureus ATCC 43300; format: toxicity; settings: human red blood cells (erythrocytes), read-out: TI; summary of the method: as §4
[22] = Therapeutic index, ratio of MHC10 for hemolytic activity in human RBC to MIC95 against Staphylococcus aureus ATCC 25923; format: toxicity; settings: human red blood cells (erythrocytes), read-out: TI; summary of the method: as §4
[23] = Therapeutic index, ratio of MHC10 for hemolytic activity in human RBC to MIC95 against Candida albicans cgmcc2.2086; format: toxicity; settings: human red blood cells (erythrocytes), read-out: TI; summary of the method: as §4
[24] = Therapeutic index, ratio of MHC10 for hemolytic activity in human RBC to MIC95 against Candida parapsilosis cgmcc2.3989; format: toxicity; settings: human red blood cells (erythrocytes), read-out: TI; summary of the method: as §4
[25] = Therapeutic index, ratio of MHC10 for hemolytic activity in human RBC to MIC95 against Candida tropicalis cgmcc2.1975; format: toxicity; settings: human red blood cells (erythrocytes), read-out: TI; summary of the method: as §4
[26] = Conformational stability in pH 7.4 sodium phosphate buffer assessed as absorption spectra at minimum dichroic band at 35 uM by CD spectra analysis; format: physicochemical; settings: pH 7.4, 35 µM
Summary of the method: (§5)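 CD spectra from 190 to 250 nm of peptide at 35 μM in 10 mM PBS, 30 mM SDS micelles or 50% TFE, recorded in a 1.0-mm quartz cell. Ellipticity was converted to mean residue ellipticity. Three independent scans, each averaged over more than 3 runs.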

[27] = Conformational stability in 50% trifluoro-ethyl alcohol assessed as alpha-helical structural propensity by measuring absorption spectra at minimum dichroic band at 35 uM by CD spectra analysis; format: physicochemical; summary of the method: as §5

| Substance | viability at up to 64 µM [1] | MIC95 (Escherichia coli [2]) | MIC95 [3] | MIC95 (Pseudomonas aeruginosa [4]) | MIC95 (Escherichia coli [5]) | MIC95 [6] | MBC (Escherichia coli [7]) | MBC (Salmonella typhimurium) | MBC (Pseudomonas aeruginosa [8]) | MBC (Escherichia coli [9]) | MBC (Staphylococcus aureus [10]) | MBC (Staphylococcus aureus [11]) | MIC95 (Escherichia coli [12]) | MIC95 (Escherichia coli [13]) | MIC95 (Escherichia coli [14]) | MIC95 (Staphylococcus aureus [15]) | MIC95 (Staphylococcus aureus [16]) | MIC95 (Staphylococcus aureus [17]) | MIC95 (Candida albicans [18]) | MIC95 (Candida albicans [19]) | also measured |
| --- | --- | --- | --- | --- | --- | --- | --- | --- | --- | --- | --- | --- | --- | --- | --- | --- | --- | --- | --- | --- | --- |
| H-AARIILRLRFR-NH2 | 90 to 100% | 4 µM | 4 µM | 8 µM | 4 µM | 2 µM | 8 µM | 8 µM | 32 µM | 8 µM | 4 µM | 4 µM | 32 µM | 16 µM | 4 µM | 2 µM | 2 µM | 2 µM | 8 µM | 8 µM | selectivity ratio [20]: 64; selectivity ratio [21]: 128; selectivity ratio [22]: 128; selectivity ratio [23]: 50.8; selectivity ratio [24]: 50.8; selectivity ratio [25]: 50.8; Wavelength of minimum CD band [26]: 200 nm; Activity [27]: 208 to 222 nm |
| H-AARIILRWRFR-NH2 | 90 to 100% | 4 µM | 2 µM | 4 µM | 2 µM | 1 µM | 4 µM | 4 µM | 4 µM | 4 µM | 1 µM | 2 µM | 4 µM | 4 µM | 4 µM | 1 µM | 2 µM | 2 µM | 8 µM | 16 µM | selectivity ratio [20]: 94.1; selectivity ratio [21]: 215; selectivity ratio [22]: 215; selectivity ratio [23]: 50.8; selectivity ratio [24]: 50.8; selectivity ratio [25]: 50.8; Wavelength of minimum CD band [26]: 200 nm; Activity [27]: 208 to 222 nm |
| H-AARIILRIRFR-NH2 | 90 to 100% | 4 µM | 2 µM | 16 µM | 2 µM | 2 µM | 8 µM | 4 µM | 32 µM | 4 µM | 4 µM | 4 µM | 32 µM | 16 µM | 4 µM | 2 µM | 2 µM | 2 µM | 8 µM | 16 µM | selectivity ratio [20]: 37.3; selectivity ratio [21]: 64; selectivity ratio [22]: 64; selectivity ratio [23]: 25.4; selectivity ratio [24]: 25.4; selectivity ratio [25]: 25.4; Wavelength of minimum CD band [26]: 200 nm; Activity [27]: 208 to 222 nm |
| H-AARRILRWIFR-NH2 | 90 to 100% | 4 µM | 4 µM | 8 µM | 4 µM | 4 µM | 4 µM | 8 µM | 16 µM | 8 µM | 8 µM | 8 µM | 16 µM | 8 µM | 8 µM | 4 µM | 8 µM | 8 µM | 16 µM | 16 µM | selectivity ratio [20]: 59.3; selectivity ratio [21]: 45.2; selectivity ratio [22]: 45.2; selectivity ratio [23]: 40.3; selectivity ratio [24]: 40.3; selectivity ratio [25]: 40.3; Wavelength of minimum CD band [26]: 200 nm; Activity [27]: 208 to 222 nm |
| H-AARIILRGRFR-NH2 | 90 to 100% | 4 µM | 4 µM | 16 µM | 2 µM | 8 µM | 8 µM | 8 µM | 32 µM | 4 µM | 8 µM | 8 µM | 64 µM | 16 µM | 4 µM | 8 µM | 16 µM | 16 µM | 128 µM | > 128 µM | selectivity ratio [20]: 54.3; selectivity ratio [21]: 26.9; selectivity ratio [22]: 26.9; selectivity ratio [23]: 5.04; selectivity ratio [24]: 5.04; selectivity ratio [25]: 5.04; Wavelength of minimum CD band [26]: 200 nm; Activity [27]: 208 to 222 nm |

— ChEMBL document CHEMBL4350958, “Rational Design of Short Peptide Variants by Using Kunitzin-RE, an Amphibian-Derived Bioactivity Peptide, for Acquired Potent Broad-Spectrum Antimicrobial and Improved Therapeutic Potential of Commensalism Coinfection of Pathogens” (J Med Chem, 2019)
